Series [1] in a line: Inhibition of farnesyl transferase. Put shortly: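 FTase (50 ng) was incubated with 500 nM [³H]FPP and 1 μM recombinant H-Ras substrate for 10 min at 30°C, with or without drug. Protein was precipitated and glass-fibre filtered, and incorporated radiolabelled isoprenoid was counted by scintillation. Values are the mean of triplicate determinations.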
Series [2] is described as follows: Toxicity in mouse fibroblast cells assessed as accumulation of prelamin A at 20 uM after 48 hrs by Western blot. It is filed as cell-based. The method, boiled down:
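Mouse fibroblasts were exposed 48 h to drug (20 μM), FTI (5 μM) or DMSO. Prelamin A was detected on Western blots of cell extracts.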
(In general: Immunoblotting shows a protein as a band on a membrane.)

Series [3] deals with HeLa. Put plainly: Toxicity in human HeLa cells transfected with GFP-prelamin A construct assessed as accumulation of uncleaved protein at 20 uM by Western blot. The class given is cell-based. The method, boiled down: (§1)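 Cells were transiently transfected at 80% confluency with a GFP fused to the C-terminal 118 aa of prelamin A. Four hours later, the medium was changed to MEM/10% FBS and drug was added for 18 h (overnight). Uncleaved and cleaved fusion protein were resolved on Western blots probed with anti-GFP and anti-prelamin A antibodies.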

In series [4] the test system is Fibroblast. In words: Effect on HDJ2 farnesylation in mouse fibroblast cells at 20 uM after 24 hrs by Western blot. It is filed as functional, cell-based. Put shortly:
(§2)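 Wild-type fibroblasts exposed 24 h to drug (20 μM) or DMSO vehicle, with GGTI-298 (15 μM) and FTI (5 μM) run alongside. Isoprenylation was judged by band mobility on Western blots. HDJ-2 extracts were resolved on 15% acrylamide/0.08% bisacrylamide SDS/PAGE; Rap1A was probed with anti-Rap1A and anti-Rap1 antibodies.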

Series [5] deals with Fibroblast. In words: Effect on Rap1A isoprenylation in mouse fibroblast cells at 20 uM after 24 hrs by Western blot. It is filed as functional, cell-based. The method, boiled down:
as §2

The target of series [6] is Protein-S-isoprenylcysteine O-methyltransferase (Homo sapiens) (UniProt O60725). In words: Inhibition of human ICMT expressed in yeast assessed as methylation of N-acetyl-farnesylcysteine.
In series [7] the target is T1, CAAX prenyl protease 2 (Mus musculus) (UniProt P57791).
T1 sequence (whole entry): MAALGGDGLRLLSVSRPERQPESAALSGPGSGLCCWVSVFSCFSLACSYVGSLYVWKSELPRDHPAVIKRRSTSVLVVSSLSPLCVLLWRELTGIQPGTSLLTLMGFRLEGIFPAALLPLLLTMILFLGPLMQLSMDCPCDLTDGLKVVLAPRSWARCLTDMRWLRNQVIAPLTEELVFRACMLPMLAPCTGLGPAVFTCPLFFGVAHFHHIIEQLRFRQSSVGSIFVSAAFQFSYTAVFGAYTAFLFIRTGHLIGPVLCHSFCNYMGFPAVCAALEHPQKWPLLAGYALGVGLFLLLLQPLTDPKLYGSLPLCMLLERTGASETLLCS
Put plainly: Inhibition of mouse RCE1 expressed in delta ste24 delta rce1 yeast. Put shortly: (§3)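 Coupled endoproteolysis/methylation assay. Δste24Δrce1 yeast membranes overexpressing mouse ZMPSTE24 or RCE1 (5 μg) plus CH2733 Ste14p membranes (8 μg) were incubated with farnesylated 15-mer a-factor peptide (5 μM for ZMPSTE24, 25 μM for RCE1) and 20 μM [¹⁴C]SAM in 100 mM Tris·HCl pH 7.5 for 30 min at 30°C. Reactions were stopped with NaOH/SDS, and base-releasable [¹⁴C]methanol was measured by vapor diffusion. IC50 values were fitted.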

Series [8] has as its target T2, CAAX prenyl protease 1 homolog (Mus musculus, UniProt Q80W54).
T2 sequence (Q80W54 whole entry): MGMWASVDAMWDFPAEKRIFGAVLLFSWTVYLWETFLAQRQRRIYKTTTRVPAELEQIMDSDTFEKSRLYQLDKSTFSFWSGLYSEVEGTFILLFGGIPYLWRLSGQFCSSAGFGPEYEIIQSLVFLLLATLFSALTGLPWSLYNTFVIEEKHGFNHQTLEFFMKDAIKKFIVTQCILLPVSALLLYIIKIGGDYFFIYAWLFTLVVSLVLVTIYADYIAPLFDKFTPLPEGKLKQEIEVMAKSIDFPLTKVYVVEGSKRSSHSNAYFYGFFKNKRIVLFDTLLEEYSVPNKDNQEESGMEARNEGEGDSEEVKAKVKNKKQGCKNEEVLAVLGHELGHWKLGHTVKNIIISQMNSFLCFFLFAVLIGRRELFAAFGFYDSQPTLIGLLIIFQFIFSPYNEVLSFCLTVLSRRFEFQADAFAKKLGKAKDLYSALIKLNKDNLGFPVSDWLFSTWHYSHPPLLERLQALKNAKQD
In words: Inhibition of mouse ZMPSTE24 expressed n delta ste24 delta rce1 yeast. The method, boiled down:
as §3

Series [9] concerns Fibroblast. In words: Effect on change in ZMPSTE24 mRNA expression level in mouse fibroblasts at 20 uM after 10 days by PCR. It is filed as functional, cell-based.
The subject of series [10] is Fibroblast. Put plainly: Effect on change in ZMPSTE24 protein level in mouse fibroblasts at 20 uM after 10 days by Western blot. The class given is functional, cell-based.
The nature of series [11]: Toxicity in RCE1 deficient mouse fibroblast cells assessed as accumulation of prelamin A at 20 uM after 24 hrs by Western blot. The class given is cell-based. Put shortly: (§4)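 Rce1−/− or Icmt−/− mouse embryonic fibroblasts were treated 24 h with drug (20 μM) or DMSO, with FTI (5 μM) as a comparator. Extracts were run on 4–12% Bis-Tris gels and Western blotted for lamin A/C and prelamin A, using antiserum "b", which recognises both farnesylated and nonfarnesylated forms.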

Series [12] in a line: Toxicity in human AG08470 cells assessed as accumulation of prelamin A at 20 uM after 10 days by Western blot. The note with it: 240 h. It is filed as cell-based. Put shortly:
(§5)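 WT human fibroblasts were cultured in MEM or DMEM with 10% FBS at 37°C, 5% CO₂, then treated 10 days with drug (20 μM), FTI (5 μM) or DMSO. Western blots were probed for lamin A/C, prelamin A antisera "a" (nonfarnesylated only) and "b", and actin. Prelamin A was quantified by image analysis relative to lamin C and to mature lamin A.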

Series [13] is described as follows: Toxicity in human AG07095 cells assessed as accumulation of prelamin A at 20 uM after 10 days by Western blot. The class given is cell-based. The note with it: 240 h. The method, boiled down: as §5
A short description of series [14]: Toxicity in ICMT deficient mouse fibroblast cells assessed as accumulation of prelamin A at 20 uM after 24 hrs by Western blot. It is filed as cell-based. The method, boiled down:
as §4

The nature of series [15]: Toxicity in mouse fibroblast cells assessed as accumulation of prelamin A at 20 uM after 10 days by Western blot. It is filed as cell-based. The settings on record: 240 h. The method, boiled down: (§6)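 WT mouse fibroblasts were treated 10 days with drug (NVP at 200 and 400 μM; STV at 20 and 40 μM; LPV at 20 μM) or DMSO vehicle. Prelamin A accumulation was assessed on Western blots of cell extracts.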

Series [16] relates to HEK293. Put plainly: Toxicity in HEK293 cells transfected with GFP-prelamin A construct assessed as accumulation of uncleaved protein at 20 uM by Western blot. It is filed as cell-based. The note with it: human, hek293, 20 µM. The method, boiled down:
as §1

Series [17] can be described thus: Toxicity in mouse fibroblast cells assessed as accumulation of prelamin A at 200 uM after 10 days by Western blot. The settings on record: 240 h. The class given is cell-based. The method, boiled down: (§7)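 Wild-type mouse fibroblasts were grown at 37 °C in 5% CO₂ in MEM or DMEM with 10% FBS, 2 mM L-glutamine and vitamin/amino acid supplements. Cells were exposed for 10 days to drug (200 mM DMSO stock) or DMSO vehicle. Extracts were run on 4–12% Bis-Tris gels and immunoblotted for lamin A/C, prelamin A (antiserum "b", 1:4,000) and actin.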

Series [18] in a line: Toxicity in mouse fibroblast cells assessed as accumulation of prelamin A at 400 uM after 10 days by Western blot. The class given is cell-based. The note with it: 240 h. The method, boiled down:
as §7

Series [19] in a line: Toxicity in mouse fibroblast cells assessed as accumulation of prelamin A at 40 uM after 10 days by Western blot. It is filed as cell-based. The note with it: 240 h. The method, boiled down: as §6
Series [20] concerns HEK293. In words: Toxicity in HEK293 cells transfected with GFP-prelamin A construct assessed as accumulation of uncleaved protein by Western blot. The note with it: human.

Active and inactive are the calls of the source. The rule behind the calls is not given here.

Chain of Protein-S-isoprenylcysteine O-methyltransferase (Homo sapiens) (O60725 whole entry): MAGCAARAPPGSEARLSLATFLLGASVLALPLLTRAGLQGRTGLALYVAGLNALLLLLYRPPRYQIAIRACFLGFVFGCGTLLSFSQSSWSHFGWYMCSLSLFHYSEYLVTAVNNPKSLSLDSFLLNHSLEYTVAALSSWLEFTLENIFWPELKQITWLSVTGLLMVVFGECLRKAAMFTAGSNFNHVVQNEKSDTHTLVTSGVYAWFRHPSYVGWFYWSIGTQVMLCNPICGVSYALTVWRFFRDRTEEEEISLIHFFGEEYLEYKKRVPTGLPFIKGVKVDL

Consider `COC(=O)N[C@H](C(=O)N[C@@H](Cc1ccccc1)[C@@H](O)CN(Cc1ccc(-c2ccccn2)cc1)NC(=O)[C@@H](NC(=O)OC)C(C)(C)C)C(C)(C)C` [ATAZANAVIR], for which the outcome in [1] was inactive. Also, the Activity entry in [2] and in series [3] was “Toxic” each time.

The IC50 is the concentration at which inhibition is half-maximal. Low values mean higher potency, high ones lower potency. As to `Cc1cccc(C)c1OCC(=O)N[C@@H](Cc1ccccc1)[C@@H](O)C[C@H](Cc1ccccc1)NC(=O)[C@H](C(C)C)N1CCCNC1=O` [LOPINAVIR], the result in series [4], in series [5], in series [1], in [6], in [7] and in series [9] was inactive. Also, the outcome in series [10] was inactive. This molecule also registered a half-maximal inhibitory concentration (IC50) in [8] of 18.4 µM. The Activity result in series [11], in series [12], in series [13], in series [2], in [14] and in [15] was “Toxic” in each case. For the same molecule, the Activity result in [3] and in series [16] was “Toxic” each time.

For the molecule `Cc1ccnc2c1NC(=O)c1cccnc1N2C1CC1` [NEVIRAPINE], the Activity entry in [17], in series [18] and in [3] was “Non-toxic” in each case.

Consider `Cc1cn([C@H]2C=C[C@@H](CO)O2)c(=O)[nH]c1=O` [STAVUDINE], for which the Activity entry in series [15], in series [19] and in series [3] was “Non-toxic” throughout.

For `CCC[C@@]1(CCc2ccccc2)CC(O)=C([C@H](CC)c2cccc(NS(=O)(=O)c3ccc(C(F)(F)F)cn3)c2)C(=O)O1` [TIPRANAVIR], the result in [7] was inactive. This molecule yielded an IC50 in series [8] of 1.2 µM. Also, the Activity result in series [20] is “Toxic”.

These data come from ChEMBL document CHEMBL1147053, “HIV protease inhibitors block the zinc metalloproteinase ZMPSTE24 and lead to an accumulation of prelamin A in cells” (Proc Natl Acad Sci U S A, 2007).
